Test results: ChEMBL document CHEMBL4373727, “Thienopyrimidinone Derivatives That Inhibit Bacterial tRNA (Guanine37-N1)-Methyltransferase (TrmD) by Restructuring the Active Site with a Tyrosine-Flipping Mechanism” (J Med Chem, 2019)
Values after ≈ are worked out from the molar mass of the structure shown. Active and inactive are the calls of the source. The rule behind the calls is not given here.

Columns and labels:
Salmonella enteritidis [1] = assay: Bactericidal activity against Salmonella enteritidis ATCC 13076 assessed as reduction in CFU at 1 to 4 times MIC90 incubated for 24 hrs; type: functional, Salmonella enterica subsp. enterica serovar Enteritidis; conditions: Salmonella enterica, ATCC 13076, 24 h; read-out: MBC99.9
[2] = test system: Mycolicibacterium smegmatis; assay: Bactericidal activity against Mycolicibacterium smegmatis MC2 155 assessed as reduction in CFU at 1 to 4 times MIC90 incubated for 24 hrs; type: functional; conditions: MC2 155, 24 h, read-out: MBC99.9
[3] = biological target: T1, tRNA (guanine-N(1)-)-methyltransferase (Pseudomonas aeruginosa (strain ATCC 15692 / DSM 22644 / CIP 104116 / JCM14847 / LMG 12228 / 1C / PRS 101 / PAO1), UniProt Q9HXQ1); assay: (§1) Inhibition of Pseudomonas aeruginosa tRNA (guanine(37)-N1)-methyltransferase (Leu5 to Asp25 residues) expressed in Escherichia coli BL21 (DE3) Rosetta T1R cells assessed as reduction in S-adenosyl-L-homocysteine production preincubated for 15 mins followed by 1.5 uM of tRNALeu(CAG) substrate and SAM addition and measured after 45 mins by MTase-Glo assay
T1 sequence (Q9HXQ1 whole entry): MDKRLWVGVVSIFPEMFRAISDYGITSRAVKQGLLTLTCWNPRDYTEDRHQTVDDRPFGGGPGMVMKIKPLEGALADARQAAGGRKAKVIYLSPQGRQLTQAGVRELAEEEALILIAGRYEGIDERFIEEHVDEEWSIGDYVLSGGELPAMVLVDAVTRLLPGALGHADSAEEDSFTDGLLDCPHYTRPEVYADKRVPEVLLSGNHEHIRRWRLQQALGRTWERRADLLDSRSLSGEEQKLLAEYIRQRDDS
In short: (§2)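 MTase-Glo luminescence assay. 8 nM TrmD preincubated 15 min at ambient temperature with serially diluted inhibitor (0–500 μM) in 50 mM Tris-HCl pH 8.0, 80 mM NaCl, 1 mM MgCl2, 0.5 mM DTT, 0.01% Triton X-100. Reaction with 2 μM SAM and tRNALeu(CAG), 45 min at 37 °C. Detection 30 min in the dark, SAH read against a standard curve. IC50 by nonlinear regression. Two independent experiments in duplicate.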

Streptococcus pneumoniae [4] = assay: Antibacterial activity against Streptococcus pneumoniae ATCC 49619 incubated for 24 hrs by serial broth microdilution method; type: functional; conditions: ATCC 49619, 24 h
In short: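 Cultured in MH medium plus 3% defibrinated sheep blood at 37 °C, 5% CO2. Log-phase inoculum ~5×10^5 cells/mL was exposed to serial compound dilutions for 24 h. MIC50/MIC90 are relative to drug-free controls. Two independent experiments in duplicate.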

Enterococcus faecalis [5] = assay: Antibacterial activity against Enterococcus faecalis ATCC 51299 incubated for 24 hrs by serial broth microdilution method; type: functional, organism-based
In short: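 Broth microdilution in brain heart infusion broth, ~5×10^5 cells/mL log-phase inoculum, serial compound dilutions, 24 h at 37 °C, OD600 read-out. MIC50/MIC90 are the concentrations giving 50%/90% growth inhibition relative to drug-free controls. Two independent experiments in duplicate.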

[6] = test system: Mycobacterium tuberculosis; assay: Antibacterial activity against Mycobacterium tuberculosis ATCC 27294 at 100 uM incubated for 7 days; type: functional, organism-based
Pseudomonas aeruginosa [7] = assay: Antibacterial activity against Pseudomonas aeruginosa PA14 incubated for 24 hrs by serial broth microdilution method; type: functional, organism-based
In short: (§3)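 Log-phase cultures from four colonies grown overnight at 37 °C, inoculated at ~5×10^5 cells/mL in cation-adjusted Mueller–Hinton broth with serially diluted compound. Grown 24 h at 37 °C, then OD600 read. MIC50/MIC90 are the concentrations giving 50%/90% growth inhibition relative to drug-free controls. Two independent experiments in duplicate.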

[8] = test system: Mycolicibacterium smegmatis; assay: Antibacterial activity against Mycolicibacterium smegmatis MC2 155 at 100 uM incubated for 24 hrs; type: functional, organism-based
In short: (§4)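 Single-concentration growth screen: 100 μM test compound with log-phase bacteria at about 5×10^5 cells/mL. Incubation 24 h at 37 °C. Growth read by OD600 and given as percent of untreated control. MRSA was grown in cation-adjusted Mueller–Hinton broth. M. smegmatis was grown in complete Middlebrook 7H9. Ampicillin and kanamycin served as positive controls.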

Escherichia coli [9] = assay: Antibacterial activity against Escherichia coli BW25113 incubated for 24 hrs by serial broth microdilution method; type: functional, organism-based; in short: as §3
Escherichia coli [10] = assay: Bactericidal activity against Escherichia coli BW25113 assessed as reduction in CFU at 1 to 4 times MIC90 incubated for 24 hrs; type: functional, organism-based
Klebsiella pneumoniae [11] = assay: Antibacterial activity against Klebsiella pneumoniae ATCC 13883 incubated for 24 hrs by serial broth microdilution method; type: functional, organism-based; in short: as §3
Staphylococcus aureus [12] = assay: Bactericidal activity against methicillin-resistant Staphylococcus aureus ATCC 43300 assessed as reduction in CFU at 1 to 4 times MIC90 incubated for 24 hrs; type: functional; conditions: ATCC 43300, 24 h, read-out: MBC99.9
Staphylococcus aureus [13] = assay: Antibacterial activity against methicillin-resistant Staphylococcus aureus ATCC 43300 incubated for 24 hrs by serial broth microdilution method; type: functional; conditions: ATCC 43300, 24 h
In short: (§5)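 Growth read by OD600. MRSA in cation-adjusted Mueller–Hinton broth, M. smegmatis in complete 7H9. MIC50 and MIC90 are 50% and 90% growth inhibition versus drug-free controls. Two independent experiments, each in duplicate.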

Streptococcus pneumoniae [14] = assay: Bactericidal activity against Streptococcus pneumoniae ATCC 49619 assessed as reduction in CFU at 1 to 4 times MIC90 incubated for 24 hrs; type: functional; conditions: ATCC 49619, 24 h, read-out: MBC99.9
Klebsiella pneumoniae [15] = assay: Bactericidal activity against Klebsiella pneumoniae ATCC 13883 assessed as reduction in CFU at 1 to 4 times MIC90 incubated for 24 hrs; type: functional, organism-based
Salmonella enteritidis [16] = assay: Antibacterial activity against Salmonella enteritidis ATCC 13076 incubated for 24 hrs by serial broth microdilution method; type: functional, Salmonella enterica subsp. enterica serovar Enteritidis; conditions: Salmonella enterica, ATCC 13076, 24 h; in short: as §3
Streptococcus pneumoniae [17] = assay: Antibacterial activity against Streptococcus pneumoniae ATCC 49619 at 100 uM incubated for 24 hrs; type: functional, organism-based
In short: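 Single 100 μM screen in MH medium with 3% defibrinated sheep blood at 37 °C under 5% CO2, ~5×10^5 cells/mL, 24 h.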

Enterococcus faecalis [18] = assay: Bactericidal activity against Enterococcus faecalis ATCC 51299 assessed as reduction in CFU at 1 to 4 times MIC90 incubated for 24 hrs; type: functional, organism-based
Pseudomonas aeruginosa [19] = assay: Bactericidal activity against Pseudomonas aeruginosa PA14 assessed as reduction in CFU at 1 to 4 times MIC90 incubated for 24 hrs; type: functional, organism-based
Acinetobacter baumannii [20] = assay: Bactericidal activity against Acinetobacter baumannii ATCC 17961 assessed as reduction in CFU at 1 to 4 times MIC90 incubated for 24 hrs; type: functional; conditions: ATCC 17961, 24 h, read-out: MBC99.9
[21] = test system: Mycolicibacterium smegmatis; assay: Antibacterial activity against Mycolicibacterium smegmatis MC2 155 incubated for 24 hrs by serial broth microdilution method; type: functional; conditions: MC2 155, 24 h; in short: as §5
Staphylococcus aureus [22] = assay: Antibacterial activity against methicillin-resistant Staphylococcus aureus ATCC 43300 at 100 uM incubated for 24 hrs; type: functional, organism-based; in short: as §4
Enterococcus faecalis [23] = assay: Antibacterial activity against Enterococcus faecalis ATCC 51299 at 100 uM incubated for 24 hrs; type: functional, organism-based
In short: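 Single-concentration screen in brain heart infusion broth. Log-phase cells at ~5×10^5 cells/mL were grown with 100 μM compound for 24 h at 37 °C. Growth was read as OD600 and expressed as a percentage of untreated wells. DMSO and blank controls were included.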

Acinetobacter baumannii [24] = assay: Antibacterial activity against Acinetobacter baumannii ATCC 17961 incubated for 24 hrs by serial broth microdilution method; type: functional; conditions: ATCC 17961, 24 h; in short: as §3
[25] = test system: Mycobacterium tuberculosis; assay: Antibacterial activity against Mycobacterium tuberculosis ATCC 27294 incubated for 7 days by broth dilution method; type: functional; conditions: ATCC 27294, 168 h
In short: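 M. tuberculosis ATCC 27294 in complete 7H9 with 0.05% Tween 80, 0.5% glycerol and 10% ADC. Mid-log cells adjusted to OD600 0.1 and added 1:1 to 2-fold serial compound dilutions (highest 100 μM). Incubated 7 d at 37 °C with shaking at 80 rpm, then OD600 read. Isoniazid positive control. MIC50/MIC90 versus drug-free controls. Biological duplicates.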

[26] = biological target: T2, tRNA (guanine-N(1)-)-methyltransferase (Pseudomonas aeruginosa (strain ATCC 15692 / DSM 22644 / CIP 104116 / JCM14847 / LMG 12228 / 1C / PRS 101 / PAO1)) (UniProt Q9HXQ1); assay: Binding affinity to Pseudomonas aeruginosa tRNA (guanine(37)-N1)-methyltransferase (Leu5 to Asp25 residues) expressed in Escherichia coli BL21 (DE3) Rosetta T1R cells assessed as thermal stabilization of protein by measuring change in melting temperature at 0.1 mM by SYPRO orange based thermal shift assay
T2 sequence (whole entry): T1 sequence (Q9HXQ1 whole entry)
In short: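 Thermal shift: 4 μM TrmD with 5× SYPRO Orange and ligand in 50 mM Tris-HCl pH 8, 150 mM NaCl, 1 mM MgCl2, 1 mM DTT, 0.05% Tween-20. Buffer-only control. Heated from 25 to 95 °C in a real-time PCR instrument, and Tm taken as the unfolding midpoint. Ligand levels: SAH 2 mM, inhibitors 0.1 mM.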

[27] = biological target: T2, tRNA (guanine-N(1)-)-methyltransferase (Pseudomonas aeruginosa (strain ATCC 15692 / DSM 22644 / CIP 104116 / JCM14847 / LMG 12228 / 1C / PRS 101 / PAO1)); assay: as §1, with “production up to 50 uM” for “production”; in short: as §2

`CCCCCCCCCCCCNCc1ccc(CNC(=O)c2csc3nc[nH]c(=O)c23)cc1` was tested, and the MBC (Salmonella enteritidis [1]) was greater than 100 µM, the MBC [2] was 69 µM (≈ 33.3 µg/mL) and the IC50 [3] was 0.38 µM. For the same compound, the MIC50 (Streptococcus pneumoniae [4]) was 62 µM (≈ 29.9 µg/mL), the MIC90 (Streptococcus pneumoniae [4]) was 74 µM (≈ 35.7 µg/mL) and the MIC50 (Enterococcus faecalis [5]) was “inactive”. For the same compound, the MIC90 (Enterococcus faecalis [5]) was “inactive”, the Activity [6] was “Active” and the MIC50 (Pseudomonas aeruginosa [7]) was “inactive”. For the same compound, the MIC90 (Pseudomonas aeruginosa [7]) was “inactive”, the Activity [8] was “Active” and the MIC50 (Escherichia coli [9]) was “inactive”. For the same compound, the MIC90 (Escherichia coli [9]) was “inactive”, the MBC99.9 (Escherichia coli [10]) was “inactive” and the MIC50 (Klebsiella pneumoniae [11]) was “inactive”. The MIC90 (Klebsiella pneumoniae [11]) was “inactive”, the MBC (Staphylococcus aureus [12]) was 34 µM (≈ 16.4 µg/mL) and the MIC50 (Staphylococcus aureus [13]) was 5 µM (≈ 2.41 µg/mL). The MIC90 (Staphylococcus aureus [13]) was 8.5 µM (≈ 4.1 µg/mL), the MBC (Streptococcus pneumoniae [14]) was greater than 100 µM and the MBC99.9 (Klebsiella pneumoniae [15]) was “inactive”. For the same compound, the MIC50 (Salmonella enteritidis [16]) was greater than 100 µM, the MIC90 (Salmonella enteritidis [16]) was greater than 100 µM and the Activity (Streptococcus pneumoniae [17]) was “Active”. For the same compound, the MBC99.9 (Enterococcus faecalis [18]) was “inactive”, the MBC99.9 (Pseudomonas aeruginosa [19]) was “inactive” and the MBC (Acinetobacter baumannii [20]) was greater than 100 µM. For the same compound, the MIC50 [21] was 17 µM (≈ 8.21 µg/mL), the MIC90 [21] was 23 µM (≈ 11.1 µg/mL) and the Activity (Staphylococcus aureus [22]) was “Active”. The Activity (Enterococcus faecalis [23]) was “Active”, the MIC50 (Acinetobacter baumannii [24]) was 75 µM (≈ 36.2 µg/mL) and the MIC90 (Acinetobacter baumannii [24]) was 99 µM (≈ 47.8 µg/mL). For the same compound, the MIC50 [25] was 44 µM (≈ 21.2 µg/mL) and the MIC90 [25] was 88 µM (≈ 42.5 µg/mL).

In the case of `CCCCCCCCNCc1ccc(CNC(=O)c2csc3ncnc(OCCCCCC)c23)cc1`, the ΔTm [26] is reported as 1 to 2 °C and the inhibition [27] is reported as “inactive”.

In the case of `CCCCCCCCNCc1ccc(CNC(=O)c2csc3ncnc(OCCC)c23)cc1`, the ΔTm [26] is reported as 1 to 2 °C and the inhibition [27] is reported as “inactive”.
